# Article PMC5668626 (Biochemistry and Biophysics Reports, 2015)
# pKd: −log10 of the molar value.
# Assays:
# [1] = molecular target: Plasmodium falciparum P2 (recombinant) (Plasmodium falciparum); experiment: SEC
# [2] = molecular target: T1, PfP2-tetramer (Plasmodium falciparum P2, recombinant) (Plasmodium falciparum, UniProt O00806); experiment: isothermal titration calorimetry; format: binding
# T1 sequence (O00806 1-112): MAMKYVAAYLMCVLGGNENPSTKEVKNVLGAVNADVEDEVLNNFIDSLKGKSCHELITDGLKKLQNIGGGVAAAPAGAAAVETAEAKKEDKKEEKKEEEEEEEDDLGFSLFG
# Procedure, shortened: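 Recombinant PfP2 tetramer (0.075 mM) in the sample cell, with buffer in the reference cell, at pH 7.4 and 25 °C. The hydrophobic dye ligand (15 mM, syringe) was added in 50 injections of 5 μl, each lasting 10 s and spaced 4 min apart, with stirring. Titration heats were fitted to a binding model for K, ΔH, ΔS and n.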
compound,measurement,setting,value
Plasmodium falciparum P2 (recombinant) (natural protein),stoichiometry N,[1],4
O=S(=O)(O)c1cccc2cccc(Nc3ccccc3)c12 [ANS],pKd,[2],3.99
